# Data: ChEMBL document CHEMBL2396525, “Synthesis and anti-HCMV activity of 1-[ω-(phenoxy)alkyl]uracil derivatives and analogues thereof” (Bioorg Med Chem, 2013)
# pEC50: −log10 of the molar value. Calls of active or inactive are those of the source. The rule behind the calls is not given here.
# Legend:
# [1] = tested on: HEL; experiment: Cytotoxicity against HEL; format: cell-based; conditions: human
# [2] = tested on: Influenza A virus; experiment: Antiviral activity against Influenza virus A virus H1N1; format: functional, organism-based
# Procedure, shortened: (§1)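 The assay was a cell-based cytopathicity inhibition test on confluent monolayers with serial compound dilutions. EC50 was the concentration that reduced virus-induced cytopathicity by 50%.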
# [3] = tested on: Vaccinia virus; experiment: Antiviral activity against Vaccinia virus Lederle; format: functional, organism-based; conditions: Orthopoxvirus vaccinia
# [4] = tested on: Punta Toro virus; experiment: Antiviral activity against Punta Toro virus; format: functional, organism-based
# Procedure, shortened: (§2)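 Confluent HEL, Vero, HeLa or MDCK cell cultures were inoculated with 100 CCID50 of virus alongside varying compound concentrations. Cytopathicity was scored when it reached completion in untreated virus controls. EC50 is the concentration that reduces virus-induced cytopathogenicity by 50%.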
# [5] = tested on: Sindbis virus; experiment: Antiviral activity against Sindbis virus; format: functional, organism-based; procedure, shortened: as §2
# [6] = tested on: Human alphaherpesvirus 2; experiment: Antiviral activity against Herpes simplex virus type 2 G; format: functional, organism-based; conditions: strain G; procedure, shortened: as §2
# [7] = tested on: Human immunodeficiency virus 1; experiment: Antiviral activity against HIV1 3B infected in human CEM cells assessed as inhibition of virus-induced giant cell formation after 4 to 5 days; format: functional, organism-based; conditions: CCRF-CEM
# Procedure, shortened: (§3)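 CEM cells at about 3 × 10^5 cells/mL were infected with 100 CCID50 of HIV per mL, with compound dilutions present. They were incubated 4–5 days at 37 °C in humidified CO2, and syncytia were scored microscopically. EC50 is the concentration that inhibits giant cell formation by 50%.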
# [8] = tested on: Human respirovirus 3; experiment: Antiviral activity against Parainfluenza virus 3; format: functional, organism-based; procedure, shortened: as §2
# [9] = tested on: Human betaherpesvirus 5; experiment: Antiviral actiivty against Human herpesvirus 5 AD169 infected in HEL assessed as reduction of virus-induced plaque formation; format: functional, organism-based; conditions: Human betaherpesvirus 5, AD169
# Procedure, shortened: (§4)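 HCMV strains AD-169 and Davis were tested on confluent human embryonic lung fibroblast monolayers infected with 100 PFU in the presence of serial compound concentrations. Plaques were counted once formation was complete in untreated infected controls. EC50 is the concentration that cuts plaque formation by 50%.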
# [10] = tested on: Human alphaherpesvirus 3; experiment: Antiviral activity against Varicella-zoster virus YS; format: functional, organism-based
# Procedure, shortened: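 VZV was assayed by plaque formation. Confluent cell cultures received 10 or 100 PFU with varying compound concentrations, and plaques were recorded once complete in untreated infected controls. EC50 is the concentration that reduces plaque formation by 50%.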
# [11] = tested on: Coxsackievirus B4; experiment: Antiviral activity against Coxsackie B4 virus; format: functional, organism-based; procedure, shortened: as §2
# [12] = tested on: Influenza A virus; experiment: Antiviral activity against Influenza virus A virus H3N2; format: functional, organism-based; procedure, shortened: as §1
# [13] = tested on: Human alphaherpesvirus 2; experiment: Antiviral activity against Herpes simplex virus type 2 Lyons; format: functional, organism-based; procedure, shortened: as §2
# [14] = tested on: Vesicular stomatitis virus; experiment: Antiviral activity against Vesicular stomatitis virus; format: functional, organism-based
# [15] = tested on: Respiratory syncytial virus; experiment: Antiviral activity against Respiratory syncytial virus Long; format: functional, organism-based; procedure, shortened: as §2
# [16] = Cytotoxicity against human CEM cells; format: cell-based; conditions: CCRF-CEM (CEM) cells
# [17] = tested on: Feline coronavirus; experiment: Antiviral activity against Feline coronavirus; format: functional, organism-based
# [18] = tested on: Human betaherpesvirus 5; experiment: Antiviral actiivty against Human herpesvirus 5 Davis infected in HEL assessed as reduction of virus-induced plaque formation; format: functional, organism-based; conditions: Human betaherpesvirus 5, Davis; procedure, shortened: as §4
# [19] = tested on: Human alphaherpesvirus 1; experiment: Antiviral activity against Herpes simplex virus type 1 KOS; format: functional, organism-based; procedure, shortened: as §2
# [20] = tested on: Human alphaherpesvirus 1; experiment: Antiviral activity against thymidine kinase deficient acyclovir-resistant Herpes simplex virus type 1 KOS; format: functional, organism-based
# [21] = tested on: Influenza B virus; experiment: Antiviral activity against Influenza B virus; format: functional, organism-based; procedure, shortened: as §1
# [22] = tested on: Human immunodeficiency virus 2; experiment: Antiviral activity against HIV2 ROD infected in human CEM cells assessed as inhibition of virus-induced giant cell formation after 4 to 5 days; format: functional, organism-based; conditions: ISOLATE ROD, CCRF-CEM; procedure, shortened: as §3
# [23] = tested on: Mammalian orthoreovirus 1; experiment: Antiviral activity against Reovirus-1; format: functional, organism-based; procedure, shortened: as §2
# [24] = Cytotoxicity against HEL assessed as minimum cytotoxic concentration required to cause microscopically detectable alteration in cell morphology; format: cell-based; conditions: human, HEL cells
# [25] = tested on: Human alphaherpesvirus 3; experiment: Antiviral activity against Varicella-zoster virus OKA; format: functional; conditions: strain Oka vaccine
# Procedure, shortened: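 Confluent cell monolayers were infected with 10 or 100 PFU of VZV in the presence of serial compound dilutions. Plaque formation was recorded once untreated infected controls reached completion. EC50 was the concentration that reduced plaque formation by 50%.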
SMILES,CC50 [1] [µM],Activity [2],Activity [3],Activity [4],Activity [5],Activity [6],Activity [8],pEC50 [9],Activity [10],Activity [11],Activity [12],Activity [13],Activity [14],Activity [15],Activity [17],pEC50 [18],Activity [19],Activity [20],Activity [21],Activity [22],further results
Cc1cc(C)cc(OCCCCCn2ccc(=O)[nH]c2=O)c1,> 100,inactive,inactive,inactive,inactive,inactive,inactive,< 4.00,inactive,inactive,inactive,inactive,inactive,inactive,inactive,< 4.00,inactive,inactive,inactive,inactive,"pEC50 ([7]; Human immunodeficiency virus 1, 3B): 4.62; CC50 [16]: 154 µM; Activity [23]: inactive; MCC [24]: > 100 µM; Activity [25]: inactive"
CC(C)c1ccc(OCCCCCn2ccc(=O)[nH]c2=O)cc1,> 100,inactive,inactive,inactive,inactive,inactive,inactive,4.60,inactive,inactive,inactive,inactive,inactive,inactive,inactive,4.82,inactive,inactive,inactive,inactive,Activity [7]: inactive; Activity [23]: inactive; MCC [24]: 100 µM; Activity [25]: inactive
